Experimental data: ChEMBL document CHEMBL3414513, “Synthesis and biological evaluation of betulonic acid derivatives as antitumor agents” (Eur J Med Chem, 2015)

Legend:
Type in all cases: functional, cell-based
[1] = tested on: MGC-803; assay: Cytotoxicity against human MGC803 cells after 72 hrs by MTT assay; conditions: for IC50: MGC-803, 72 h
Outline: (§1)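 Cancer lines grown in RPMI 1640 with 10% heat-inactivated FBS, 37 °C, 5% CO2. Cells trypsinized at 80-90% confluence, seeded at 2×10^3/well overnight, then given compounds (DMSO stocks diluted in medium) at various concentrations for 72 h at 37 °C. Controls: 0.1% DMSO negative, adriamycin positive. MTT (5 mg/ml) added for 4 h, formazan dissolved in SDS 12 h, A595 read. IC50 from dose-response curves.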

[2] = (§2) Cytotoxicity against human PC3 cells after 72 hrs by MTT assay; conditions: PC-3, 72 h
Outline: as §1, with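 “Cells” for “Cancer lines grown in RPMI 1640 with 10% heat-inactivated FBS, 37 °C, 5% CO2. Cells”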

[3] = tested on: PC-3; assay: as §2
Outline: as §1, with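 “Cells” for “Cancer lines grown in RPMI 1640 with 10% heat-inactivated FBS, 37 °C, 5% CO2. Cells”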

[4] = tested on: Bcap37; assay: Cytotoxicity against human Bcap37 cells after 72 hrs by MTT assay; conditions: for IC50: Bcap37, 72 h; outline: as §1
[5] = tested on: A-375; assay: Cytotoxicity against human A375 cells after 72 hrs by MTT assay; conditions: for IC50: A-375, 72 h; outline: as §1
[6] = tested on: MCF7; assay: Cytotoxicity against human MCF7 cells after 72 hrs by MTT assay; conditions: for IC50: MCF7, 72 h; outline: as §1

In the case of `C=C(C)[C@@H]1CC[C@]2(C(=O)OCCN3CCCC3)CC[C@]3(C)[C@H](CC[C@@H]4[C@@]5(C)CCC(=O)C(C)(C)[C@@H]5CC[C@]43C)[C@@H]12`, the Activity [1] is reported as “Dose-dependent effect”, the IC50 [1] is reported as 10.8 µM and the IC50 [2] is reported as 12.3 µM. The Activity [3] was “Dose-dependent effect”, the Activity [4] was “Dose-dependent effect” and the IC50 [4] was 10.2 µM. The Activity [5] was “Dose-dependent effect”, the IC50 [5] was 9.7 µM and the Activity [6] was “Dose-dependent effect”. It also gave an IC50 [6] of 9.4 µM.

With `C=C(C)[C@@H]1CC[C@]2(C(=O)OCCN(CC)CC)CC[C@]3(C)[C@H](CC[C@@H]4[C@@]5(C)CCC(=O)C(C)(C)[C@@H]5CC[C@]43C)[C@@H]12` the Activity [1] was “Dose-dependent effect”, the IC50 [1] was 11.7 µM and the IC50 [2] was 10.1 µM. For the same molecule, the Activity [3] was “Dose-dependent effect”, the Activity [4] was “Dose-dependent effect” and the IC50 [4] was 15.6 µM. The Activity [5] was “Dose-dependent effect”, the IC50 [5] was 14.3 µM and the Activity [6] was “Dose-dependent effect”. It also gave an IC50 [6] of 12.8 µM.

In the case of `C=C(C)[C@@H]1CC[C@]2(C(=O)OCCCCN3CCOCC3)CC[C@]3(C)[C@H](CC[C@@H]4[C@@]5(C)CCC(=O)C(C)(C)[C@@H]5CC[C@]43C)[C@@H]12`, the Activity [1] is reported as “Dose-dependent effect”, the IC50 [1] is reported as 5.6 µM and the IC50 [2] is reported as 7.2 µM. The Activity [3] was “Dose-dependent effect”, the Activity [4] was “Dose-dependent effect” and the IC50 [4] was 5.2 µM. For the same molecule, the Activity [5] was “Dose-dependent effect”, the IC50 [5] was 6.8 µM and the Activity [6] was “Dose-dependent effect”. For the same molecule, the IC50 [6] was 8.5 µM.

In the case of `C=C(C)[C@@H]1CC[C@]2(C(=O)OCCCBr)CC[C@]3(C)[C@H](CC[C@@H]4[C@@]5(C)CCC(=O)C(C)(C)[C@@H]5CC[C@]43C)[C@@H]12`, the Activity [1] is reported as “Dose-dependent effect”, the IC50 [1] is reported as over 20 µM and the IC50 [2] is reported as over 20 µM. For the same molecule, the Activity [3] was “Dose-dependent effect”, the Activity [4] was “Dose-dependent effect” and the IC50 [4] was over 20 µM. The Activity [5] was “Dose-dependent effect”, the IC50 [5] was over 20 µM and the Activity [6] was “Dose-dependent effect”. The IC50 [6] was over 20 µM.

For `C=C(C)[C@@H]1CC[C@]2(C(=O)O)CC[C@]3(C)[C@H](CC[C@@H]4[C@@]5(C)CCC(=O)C(C)(C)[C@@H]5CC[C@]43C)[C@@H]12` [BETUNOLIC ACID], the IC50 [1] was 17.7 µM, the IC50 [2] was 13.9 µM and the Activity [3] was “Dose-dependent effect”. The Activity [4] was “Dose-dependent effect”, the IC50 [4] was 25.7 µM and the Activity [5] was “Dose-dependent effect”. The IC50 [5] was 28.9 µM, the Activity [6] was “Dose-dependent effect” and the IC50 [6] was 18.2 µM.

With `C=C(C)[C@@H]1CC[C@]2(C(=O)OCCN3CCN(C(=O)c4cccc(F)c4)CC3)CC[C@]3(C)[C@H](CC[C@@H]4[C@@]5(C)CCC(=O)C(C)(C)[C@@H]5CC[C@]43C)[C@@H]12` the Activity [1] was “Dose-dependent effect”, the IC50 [1] was 4.9 µM and the IC50 [2] was 6.8 µM. For the same molecule, the Activity [3] was “Dose-dependent effect”, the Activity [4] was “Dose-dependent effect” and the IC50 [4] was 6.4 µM. The Activity [5] was “Dose-dependent effect”, the IC50 [5] was 7.6 µM and the Activity [6] was “Dose-dependent effect”. The IC50 [6] was 5.4 µM.

In the case of `C=C(C)[C@@H]1CC[C@]2(C(=O)OCCN3CCN(C(=O)CCCCCCCC)CC3)CC[C@]3(C)[C@H](CC[C@@H]4[C@@]5(C)CCC(=O)C(C)(C)[C@@H]5CC[C@]43C)[C@@H]12`, the Activity [1] is reported as “Dose-dependent effect”, the IC50 [1] is reported as over 20 µM and the IC50 [2] is reported as over 20 µM. For the same molecule, the Activity [3] was “Dose-dependent effect”, the Activity [4] was “Dose-dependent effect” and the IC50 [4] was over 20 µM. For the same molecule, the Activity [5] was “Dose-dependent effect”, the IC50 [5] was over 20 µM and the Activity [6] was “Dose-dependent effect”. The IC50 [6] was 17.6 µM.

For `C=C(C)[C@@H]1CC[C@]2(C(=O)OCCN3CCOCC3)CC[C@]3(C)[C@H](CC[C@@H]4[C@@]5(C)CCC(=O)C(C)(C)[C@@H]5CC[C@]43C)[C@@H]12`, the Activity [1] was “Dose-dependent effect”, the IC50 [1] was 9.4 µM and the IC50 [2] was 11.3 µM. For the same molecule, the Activity [3] was “Dose-dependent effect”, the Activity [4] was “Dose-dependent effect” and the IC50 [4] was 8.8 µM. The Activity [5] was “Dose-dependent effect”, the IC50 [5] was 10.5 µM and the Activity [6] was “Dose-dependent effect”. It also gave an IC50 [6] of 10.1 µM.

In the case of `C=C(C)[C@@H]1CC[C@]2(C(=O)OCCCN(CC)CC)CC[C@]3(C)[C@H](CC[C@@H]4[C@@]5(C)CCC(=O)C(C)(C)[C@@H]5CC[C@]43C)[C@@H]12`, the Activity [1] is reported as “Dose-dependent effect”, the IC50 [1] is reported as 6.8 µM and the IC50 [2] is reported as 7 µM. The Activity [3] was “Dose-dependent effect”, the Activity [4] was “Dose-dependent effect” and the IC50 [4] was 6.1 µM. For the same molecule, the Activity [5] was “Dose-dependent effect”, the IC50 [5] was 9.3 µM and the Activity [6] was “Dose-dependent effect”. It also gave an IC50 [6] of 7.3 µM.

With `C=C(C)[C@@H]1CC[C@]2(C(=O)OCCN3CCN(C(=O)/C=C/c4ccccc4)CC3)CC[C@]3(C)[C@H](CC[C@@H]4[C@@]5(C)CCC(=O)C(C)(C)[C@@H]5CC[C@]43C)[C@@H]12` the Activity [1] was “Dose-dependent effect”, the IC50 [1] was 13.4 µM and the IC50 [2] was 11 µM. For the same molecule, the Activity [3] was “Dose-dependent effect”, the Activity [4] was “Dose-dependent effect” and the IC50 [4] was 9.4 µM. For the same molecule, the Activity [5] was “Dose-dependent effect”, the IC50 [5] was 9.3 µM and the Activity [6] was “Dose-dependent effect”. The IC50 [6] was 7.3 µM.

For `C=C(C)[C@@H]1CC[C@]2(C(=O)OCCCCBr)CC[C@]3(C)[C@H](CC[C@@H]4[C@@]5(C)CCC(=O)C(C)(C)[C@@H]5CC[C@]43C)[C@@H]12`, the Activity [1] was “Dose-dependent effect”, the IC50 [1] was over 20 µM and the IC50 [2] was over 20 µM. For the same molecule, the Activity [3] was “Dose-dependent effect”, the Activity [4] was “Dose-dependent effect” and the IC50 [4] was over 20 µM. For the same molecule, the Activity [5] was “Dose-dependent effect”, the IC50 [5] was over 20 µM and the Activity [6] was “Dose-dependent effect”. The IC50 [6] was over 20 µM.

For `C=C(C)[C@@H]1CC[C@]2(C(=O)OCCN3CCN(C(=O)C(CC)CCCC)CC3)CC[C@]3(C)[C@H](CC[C@@H]4[C@@]5(C)CCC(=O)C(C)(C)[C@@H]5CC[C@]43C)[C@@H]12` (stereo partly specified), the Activity [1] was “Dose-dependent effect”, the IC50 [1] was 13.4 µM and the IC50 [2] was over 20 µM. For the same molecule, the Activity [3] was “Dose-dependent effect”, the Activity [4] was “Dose-dependent effect” and the IC50 [4] was 18.7 µM. For the same molecule, the Activity [5] was “Dose-dependent effect”, the IC50 [5] was over 20 µM and the Activity [6] was “Dose-dependent effect”. The IC50 [6] was 15.4 µM.

For `C=C(C)[C@@H]1CC[C@]2(C(=O)OCCN3CCN(C(=O)c4c(Cl)cccc4Cl)CC3)CC[C@]3(C)[C@H](CC[C@@H]4[C@@]5(C)CCC(=O)C(C)(C)[C@@H]5CC[C@]43C)[C@@H]12`, the Activity [1] was “Dose-dependent effect”, the IC50 [1] was 16.6 µM and the IC50 [2] was 14.1 µM. The Activity [3] was “Dose-dependent effect”, the Activity [4] was “Dose-dependent effect” and the IC50 [4] was over 20 µM. For the same molecule, the Activity [5] was “Dose-dependent effect”, the IC50 [5] was 17.4 µM and the Activity [6] was “Dose-dependent effect”. The IC50 [6] was 10.8 µM.

For `COc1cccc2c1C(=O)c1c(O)c3c(c(O)c1C2=O)C[C@@](O)(C(=O)CO)C[C@@H]3O[C@H]1C[C@H](N)[C@H](O)[C@H](C)O1` [DOXORUBICIN], the Activity [1] was “Dose-dependent effect”, the Activity [3] was “Dose-dependent effect” and the Activity [4] was “Dose-dependent effect”. For the same molecule, the IC50 [4] was 1.2 µM, the Activity [5] was “Dose-dependent effect” and the IC50 [5] was 1 µM. For the same molecule, the IC50 [6] was 1.35 µM.

With `C=C(C)[C@@H]1CC[C@]2(C(=O)OCCCN3CCCC3)CC[C@]3(C)[C@H](CC[C@@H]4[C@@]5(C)CCC(=O)C(C)(C)[C@@H]5CC[C@]43C)[C@@H]12` the Activity [1] was “Dose-dependent effect”, the IC50 [1] was 7.4 µM and the IC50 [2] was 7.6 µM. The Activity [3] was “Dose-dependent effect”, the Activity [4] was “Dose-dependent effect” and the IC50 [4] was 9.2 µM. The Activity [5] was “Dose-dependent effect”, the IC50 [5] was 8.3 µM and the Activity [6] was “Dose-dependent effect”. It also gave an IC50 [6] of 8.4 µM.

With `C=C(C)[C@@H]1CC[C@]2(C(=O)OCCCN3CCOCC3)CC[C@]3(C)[C@H](CC[C@@H]4[C@@]5(C)CCC(=O)C(C)(C)[C@@H]5CC[C@]43C)[C@@H]12` the Activity [1] was “Dose-dependent effect”, the IC50 [1] was 5.6 µM and the IC50 [2] was 6.6 µM. For the same molecule, the Activity [3] was “Dose-dependent effect”, the Activity [4] was “Dose-dependent effect” and the IC50 [4] was 7.2 µM. The Activity [5] was “Dose-dependent effect”, the IC50 [5] was 8.6 µM and the Activity [6] was “Dose-dependent effect”. It also gave an IC50 [6] of 9.3 µM.

In the case of `C=C(C)[C@@H]1CC[C@]2(C(=O)OCCN3CCCCC3)CC[C@]3(C)[C@H](CC[C@@H]4[C@@]5(C)CCC(=O)C(C)(C)[C@@H]5CC[C@]43C)[C@@H]12`, the Activity [1] is reported as “Dose-dependent effect”, the IC50 [1] is reported as 12.5 µM and the IC50 [2] is reported as 18.8 µM. The Activity [3] was “Dose-dependent effect”, the Activity [4] was “Dose-dependent effect” and the IC50 [4] was 16.9 µM. The Activity [5] was “Dose-dependent effect”, the IC50 [5] was 17.1 µM and the Activity [6] was “Dose-dependent effect”. The IC50 [6] was 16 µM.
